The source of these data is PubChem BioAssay AID743238 (Broad Institute, 2013).

About 200 (0.056%) of roughly 360,000 compounds were called active. This excerpt belongs to a sample that is enriched for actives. Unmarked numbers belong to inactive results.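 How the source made its calls: active means mean normalized replicate activation at least 10% and every replicate at or above 10%; inconclusive means only one of the two criteria met; inactive means mean below 10% and not all replicates reach 10%.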

A short description of this assay: activators of inactive X chromosome reactivation, primary screen, imaging, XiGFP fibroblasts, GFP high-content imaging, set 2 (AID 743238).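 Further: 0% = median of on-plate neutral control wells and 100% = ellipticine 6 µM median.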 The settings on record: XiGFP mouse fibroblasts, % GFP-positive cells imaging, 3 d; at 7.58 µM; hits give high values; cells co-treated with 5-aza-dC sensitizer; scaled so ellipticine positive control = 100%. In short, it runs like this:
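Assay system: SV40-immortalized XiGFP fibroblast cells, line 68-5-11; buffer or medium: DMEM plus 5-aza-dC sensitizer; compound: one concentration, pinned; timing: compounds 3 days, fix/stain 15 min at room temperature; benchmarks: positive control ellipticine, 6 µM final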
In the case of `COc1ccc2c3c(n(C)c2c1)[C@H](CO)NCC31CN(S(=O)(=O)c2cccc(C)c2)C1`, the activation is 0.887%.
As for `COc1ccc2c3c(n(C)c2c1)[C@H](CO)N(CC1CCOCC1)CC31CCN(C(C)=O)CC1`, the figure is 0.008%; as for `COc1cc(CN2CC3(CN(S(=O)(=O)c4cccs4)C3)c3c(n(C)c4cc(OC)ccc34)[C@H]2CO)cc(OC)c1`, 0.325%; as for `CC(C)NC(=O)N(C)C[C@@H]1Oc2c(cccc2N(C)C)C(=O)N([C@H](C)CO)C[C@@H]1C`, 0.155%.
In the case of `Cc1ccc(NC(=O)c2cc([N+](=O)[O-])ccc2Cl)c(O)c1` it was 0.0305%; in that of `C[C@H]1CN([C@@H](C)CO)C(=O)c2c(c3ccccc3n2C)-c2ccccc2CO[C@H]1CN(C)S(=O)(=O)c1ccc(C#N)cc1`, -1.22%.
Consider `COCCN(C[C@H]1[C@@H](c2ccccc2)[C@H](CO)N1C(=O)C1CCC1)C(C)=O`, for which the activation is 0.023%.
`CCCNC(=O)N1C[C@@H](C)[C@@H](OC)CN(C)C(=O)c2ccc(NC(=O)C3CCC3)cc2OC[C@@H]1C`: the activation was -0.29%.
As for `CCN(CC)c1ccc([N+](=O)[O-])cc1C(=O)O`, the figure is -0.147%; as for `C[C@@H]1CCCCO[C@@H](CN(C)S(=O)(=O)c2cn(C)cn2)[C@@H](C)CN([C@@H](C)CO)C(=O)c2cc(NC(=O)NC3CCCCC3)ccc2O1`, 0.153%.
As for `COc1ccc2c3c(n(C)c2c1)[C@H](CO)N(Cc1ccccc1)CC31CCN(C)CC1`, the figure is 0.287%.
As to `C[C@@H]1CCCCO[C@@H](CN(C)S(=O)(=O)c2cn(C)cn2)[C@@H](C)CN([C@@H](C)CO)C(=O)c2cc(NC(=O)Nc3ccc(C(F)(F)F)cc3)ccc2O1`, the activation is -0.98%.
In the case of `O=S(=O)(NC1CC1)c1ccc2c3c(cccc13)CC2`, the activation is 0.001%.
In the case of `Cc1noc(C)c1NC(=O)N(C)C[C@@H]1Oc2c(NC(=O)C3CCCCC3)cccc2C(=O)N([C@H](C)CO)C[C@@H]1C` it was -0.974%.
With `CCCC(=O)Nc1ccc2c(c1)OC[C@H](C)N(CCc1ccccc1)C[C@H](C)[C@@H](OC)CN(C)C2=O`, the activation is -0.359%.
